Assay results reported in ChEMBL document CHEMBL1944548, “Discovery of kinase spectrum selective macrocycle (16E)-14-methyl-20-oxa-5,7,14,26-tetraazatetracyclo[19.3.1.1(2,6).1(8,12)]heptacosa-1(25),2(26),3,5,8(27),9,11,16,21,23-decaene (SB1317/TG02), a potent inhibitor of cyclin dependent kinases (CDKs), Janus kinase 2 (JAK2), and fms-like tyrosine …” (J Med Chem, 2012).
Converted amounts (≈) assume the structure as drawn.

Key:
[1] = target: Cyclin-dependent kinase 2/cyclin A (Homo sapiens, UniProt P24941); assay: Inhibition of recombinant Cdk2/cyclin A using RbING as substrate after 2 hrs by luminescence assay; format: protein-complex assay
[2] = target: Tyrosine-protein kinase JAK2 (Homo sapiens, UniProt O60674); assay: Inhibition of recombinant JAK2 using poly(Glu,Ala,Tyr) as substrate after 2 hrs by luminescence assay
[3] = target: T1, Receptor-type tyrosine-protein kinase FLT3 (Homo sapiens, UniProt P36888); assay: Inhibition of recombinant Flt3 using poly(Glu,Tyr) as substrate after 2 hrs by luminescence assay
T1 sequence (P36888 whole entry): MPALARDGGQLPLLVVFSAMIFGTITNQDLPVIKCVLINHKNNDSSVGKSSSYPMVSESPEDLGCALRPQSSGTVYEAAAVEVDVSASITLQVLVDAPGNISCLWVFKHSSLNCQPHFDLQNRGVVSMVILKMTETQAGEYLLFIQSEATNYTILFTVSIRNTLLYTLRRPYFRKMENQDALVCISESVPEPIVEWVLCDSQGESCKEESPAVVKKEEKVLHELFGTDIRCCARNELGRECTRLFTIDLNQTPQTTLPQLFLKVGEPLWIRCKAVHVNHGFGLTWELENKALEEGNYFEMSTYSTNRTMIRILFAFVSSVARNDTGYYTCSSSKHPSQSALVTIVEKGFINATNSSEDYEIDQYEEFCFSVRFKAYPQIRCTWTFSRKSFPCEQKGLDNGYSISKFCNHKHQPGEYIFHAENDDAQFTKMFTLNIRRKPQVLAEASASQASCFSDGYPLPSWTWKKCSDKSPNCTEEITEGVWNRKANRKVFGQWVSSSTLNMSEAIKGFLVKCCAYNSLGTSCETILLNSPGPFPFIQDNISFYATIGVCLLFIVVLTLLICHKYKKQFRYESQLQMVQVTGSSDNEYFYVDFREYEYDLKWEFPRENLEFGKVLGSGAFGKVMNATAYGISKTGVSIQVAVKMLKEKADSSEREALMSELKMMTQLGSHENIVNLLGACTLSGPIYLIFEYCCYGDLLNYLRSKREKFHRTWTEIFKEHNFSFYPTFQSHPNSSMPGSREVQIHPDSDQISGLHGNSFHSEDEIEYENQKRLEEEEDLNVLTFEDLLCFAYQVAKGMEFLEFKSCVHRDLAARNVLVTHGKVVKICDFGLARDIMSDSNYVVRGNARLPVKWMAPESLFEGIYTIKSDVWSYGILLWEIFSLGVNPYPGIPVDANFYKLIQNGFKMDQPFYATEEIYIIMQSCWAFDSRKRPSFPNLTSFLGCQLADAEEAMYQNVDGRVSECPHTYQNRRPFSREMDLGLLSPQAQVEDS

[4] = Solubility of the compound in PBS buffer at 250 uM at pH 7 by UV spectrophotometry; format: physicochemical
[5] = Half life in human liver microsomes at 5 uM by LC-MS/MS analysis; format: ADME, Microsome
How it was run: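 5 μM with mouse, rat, dog or human liver microsomes (~0.87 mg/mL), 50 mM potassium phosphate pH 7.4, NADPH regeneration system, 37 °C.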

HCT-116 = assay: Antiproliferative activity against human HCT116 cells after 48 hrs; format: functional, cell-based; conditions: HCT-116, 48 h
HL-60 = assay: Antiproliferative activity against human HL60 cells after 48 hrs; format: functional, cell-based; conditions: HL-60, 48 h
[6] = Oral bioavailability in nude mouse at 50 mg/kg; format: ADME, organism-based; conditions: in vivo

Sequence of Tyrosine-protein kinase JAK2 (O60674 whole entry): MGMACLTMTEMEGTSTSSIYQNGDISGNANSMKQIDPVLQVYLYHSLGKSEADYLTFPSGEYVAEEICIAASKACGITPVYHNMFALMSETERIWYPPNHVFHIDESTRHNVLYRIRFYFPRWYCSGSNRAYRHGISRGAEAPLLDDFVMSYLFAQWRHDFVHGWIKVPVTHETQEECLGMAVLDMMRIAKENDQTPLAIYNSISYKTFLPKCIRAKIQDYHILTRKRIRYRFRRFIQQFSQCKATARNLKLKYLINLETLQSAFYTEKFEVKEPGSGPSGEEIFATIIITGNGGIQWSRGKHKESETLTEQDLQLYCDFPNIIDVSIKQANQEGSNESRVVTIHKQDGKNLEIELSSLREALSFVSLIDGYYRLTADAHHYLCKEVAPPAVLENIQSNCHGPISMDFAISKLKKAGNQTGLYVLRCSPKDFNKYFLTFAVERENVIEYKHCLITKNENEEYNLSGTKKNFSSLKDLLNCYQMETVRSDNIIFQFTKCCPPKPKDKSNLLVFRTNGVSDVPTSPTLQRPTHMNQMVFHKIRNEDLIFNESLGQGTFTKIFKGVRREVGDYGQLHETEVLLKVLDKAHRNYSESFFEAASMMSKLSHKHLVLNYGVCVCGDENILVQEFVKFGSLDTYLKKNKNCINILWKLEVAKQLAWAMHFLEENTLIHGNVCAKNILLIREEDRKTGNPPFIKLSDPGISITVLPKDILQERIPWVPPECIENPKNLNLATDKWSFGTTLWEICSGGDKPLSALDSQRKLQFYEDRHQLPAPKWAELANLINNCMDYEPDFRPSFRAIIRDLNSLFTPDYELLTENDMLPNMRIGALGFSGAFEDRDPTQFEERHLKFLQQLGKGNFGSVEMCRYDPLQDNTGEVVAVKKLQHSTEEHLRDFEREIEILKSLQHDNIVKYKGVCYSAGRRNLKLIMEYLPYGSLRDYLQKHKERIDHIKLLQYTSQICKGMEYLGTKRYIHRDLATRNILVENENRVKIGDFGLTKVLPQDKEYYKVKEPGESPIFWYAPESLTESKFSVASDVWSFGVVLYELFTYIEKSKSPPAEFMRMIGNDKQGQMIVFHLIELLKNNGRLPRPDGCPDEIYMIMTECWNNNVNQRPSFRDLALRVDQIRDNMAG

Row | SMILES | IC50 [1] | IC50 [2] | IC50 [3] | solubility at 250 µM [4] | half-life at 5 µM [5] | IC50 (HCT-116) | IC50 (HL-60) | bioavailability [6]
1 | COCCOc1ccc2cc1CN(C)C/C=C/CCOc1cccc(c1)-c1ccnc(n1)N2 | 110 nM | 62 nM | 25 nM |  |  |  |  | 
2 | CN1C/C=C/CCOc2cccc(c2)-c2ccnc(n2)Nc2ccc(OCCN3CCCC3)c(c2)C1 | 250 nM | 56 nM | 35 nM | 150 µg/mL (≈ 309 µM) |  |  |  | 
3 | COCCN1C/C=C/CCOc2cccc(c2)-c2ccnc(n2)Nc2cccc(c2)C1 | 410 nM | 1600 nM | 490 nM |  |  |  |  | 
4 | C1=C/CNc2cccc(c2)Nc2nccc(n2)-c2cccc(c2)OCC/1 | 150 nM | 3300 nM | 2900 nM |  |  |  |  | 
5 | C1=C/CN(CC2CC2)Cc2cccc(c2)Nc2nccc(n2)-c2cccc(c2)OCC/1 | 94 nM | 1500 nM | 270 nM |  |  |  |  | 
6 | CN1C/C=C/CCOc2cccc(c2)-c2ccnc(n2)Nc2ccc(Cl)c(c2)C1 | 24 nM | 82 nM | 77 nM |  |  |  |  | 
7 | CN1C/C=C/COCc2cccc(c2)-c2ccnc(n2)Nc2cccc(c2)C1 | 660 nM | 1700 nM | 210 nM |  |  |  |  | 
8 | FC(F)(F)CN1C/C=C/CCOc2cccc(c2)-c2ccnc(n2)Nc2ccc(OCCN3CCCC3)c(c2)C1 | > 10000 nM | 220 nM | 110 nM |  |  |  |  | 
9 | CN1C/C=C/CCOc2cccc(c2)-c2ccnc(n2)Nc2cc(N)cc(c2)C1 | 7 nM | 50 nM | 19 nM |  |  |  |  | 
10 | N#CCN1C/C=C/CCOc2cccc(c2)-c2ccnc(n2)Nc2ccc(OCCN3CCCC3)c(c2)C1 | 310 nM | 150 nM | 29 nM |  |  |  |  | 
11 | O=C1CC/C=C\COc2cccc(c2)-c2ccnc(n2)Nc2cccc(c2)N1 | 2600 nM | 1750 nM | 1020 nM |  |  |  |  | 
12 | CN1C/C=C/CCOc2cccc(c2)-c2ccnc(n2)Nc2cc(cc(NC(=O)C(F)(F)F)c2)C1 | 8 nM | 50 nM | 19 nM |  |  |  |  | 
13 | CN1C/C=C/CC(=O)Nc2cccc(c2)-c2ccnc(n2)Nc2cccc(c2)C1 | 4600 nM | > 10000 nM | 2750 nM |  |  |  |  | 
14 | CN1C/C=C/CCOc2cccc(c2)-c2ccnc(n2)Nc2cc(cc(NC(=O)N3CCOCC3)c2)C1 | 87 nM | 44 nM | 37 nM |  |  |  |  | 
15 | CC(C)CN1C/C=C/CCOc2cccc(c2)-c2ccnc(n2)Nc2cccc(c2)C1 | 200 nM | 1500 nM | 190 nM |  |  |  |  | 
16 | C1=C/CNCc2cccc(c2)Nc2nccc(n2)-c2cccc(c2)OCC/1 | 21 nM |  | 110 nM |  |  |  |  | 
17 | CN1C/C=C/CCOc2cccc(c2)-c2ccnc(n2)Nc2ccc(OCCN3CCCCC3)c(c2)C1 | 260 nM | 62 nM | 45 nM | 146 µg/mL (≈ 292 µM) |  |  |  | 
18 | CN1CCN(CCOc2ccc3cc2CN(C)C/C=C/CCOc2cccc(c2)-c2ccnc(n2)N3)CC1 | 900 nM | 220 nM | 250 nM |  |  |  |  | 
19 | CN1C/C=C/CCOc2cccc(c2)-c2ccnc(n2)Nc2ccc(OCC(=O)N3CCCC3)c(c2)C1 | 390 nM | 140 nM | 150 nM |  |  |  |  | 
20 | C1=C/CN(C2CC2)Cc2cccc(c2)Nc2nccc(n2)-c2cccc(c2)OCC/1 |  | 90 nM | 42 nM |  |  |  |  | 

Row | SMILES | IC50 [1] | IC50 [2] | IC50 [3] | solubility at 250 µM [4] | half-life at 5 µM [5] | IC50 (HCT-116) | IC50 (HL-60) | bioavailability [6]
21 | CN1C/C=C/CCOc2cccc(c2)-c2ccnc(n2)Nc2ccc(N3CCOCC3)c(c2)C1 | 74 nM | 49 nM | 71 nM | 147 µg/mL (≈ 321 µM) | 21 min | 410 nM | 76 nM | 
22 | COc1ccc2cc1OCC/C=C/CN(C)Cc1cccc(c1)Nc1nccc-2n1 | 2300 nM | 510 nM | 310 nM |  |  |  |  | 
23 | OCCN1C/C=C/CCOc2cccc(c2)-c2ccnc(n2)Nc2cccc(c2)C1 | 100 nM |  | 350 nM |  |  |  |  | 
24 | CN1C/C=C/CCOc2cc(F)cc(c2)-c2ccnc(n2)Nc2cccc(c2)C1 | 9 nM | 160 nM | 22 nM |  |  |  |  | 
25 | CN1C/C=C/CCOc2cccc(c2)-c2cc(N3CCCC3)nc(n2)Nc2cccc(c2)C1 | > 10000 nM | > 10000 nM | > 10000 nM |  |  |  |  | 
26 | O=C(N1C/C=C/CCOc2cccc(c2)-c2ccnc(n2)Nc2cccc(c2)C1)C(F)(F)F | > 10000 nM | > 10000 nM | > 10000 nM |  |  |  |  | 
27 | CC(C)(C)CN1C/C=C/CCOc2cccc(c2)-c2ccnc(n2)Nc2cccc(c2)C1 | > 10000 nM | > 10000 nM | > 10000 nM |  |  |  |  | 
28 | CCS(=O)(=O)CCOc1ccc2cc1CN(C)C/C=C/CCOc1cccc(c1)-c1ccnc(n1)N2 | 170 nM | 110 nM | 93 nM |  |  |  |  | 
29 | CN1C/C=C/CNC(=O)c2cccc(c2)-c2ccnc(n2)Nc2cccc(c2)C1 | > 10000 nM | > 10000 nM | > 10000 nM |  |  |  |  | 
30 | CN1C/C=C/COCc2cccc(c2)Nc2nccc(n2)-c2cccc(c2)C1 | 99 nM | 230 nM | 310 nM |  |  |  |  | 
31 | CN1C/C=C/CCOc2cccc(c2)-c2ccnc(n2)Nc2ccc(OC(F)(F)F)c(c2)C1 | 57 nM | 150 nM | 160 nM |  |  |  |  | 
32 | CCS(=O)(=O)c1ccc2cc1CN(C)C/C=C/CCOc1cccc(c1)-c1ccnc(n1)N2 | 22 nM | 100 nM | 440 nM |  |  |  |  | 
33 | CCN(CC)CCOc1ccc2cc1CN(C)C/C=C/CCOc1cccc(c1)-c1ccnc(n1)N2 | 300 nM | 48 nM | 30 nM | 150 µg/mL (≈ 308 µM) |  |  |  | 5%
34 | C1=C/CN(Cc2ccccn2)Cc2cccc(c2)Nc2nccc(n2)-c2cccc(c2)OCC/1 | 480 nM | 1350 nM | 1450 nM |  |  |  |  | 
35 | Cc1cc2nc(n1)Nc1cccc(c1)CN(C)C/C=C/CCOc1cccc-2c1 | 4700 nM | > 10000 nM | 1700 nM |  |  |  |  | 
36 | CN1C/C=C/CCOc2cccc(c2)-c2ccnc(n2)Nc2ccc(OCCN3CCOCC3)c(c2)C1 | 300 nM | 120 nM | 40 nM | 154 µg/mL (≈ 307 µM) |  |  |  | 
37 | COc1ccc2cc1CN(C)C/C=C/CCOc1cccc(c1)-c1ccnc(n1)N2 | 77 nM | 280 nM | 66 nM |  |  |  |  | 
38 | COc1cc2cc(c1OCCN1CCCC1)CN(C)C/C=C/CCOc1cccc(c1)-c1ccnc(n1)N2 | 6700 nM | 210 nM | 98 nM |  |  |  |  | 
39 | CC(C)NCC(=O)N1C/C=C/CCOc2cccc(c2)-c2ccnc(n2)Nc2cccc(c2)C1 | 530 nM |  | 140 nM | 105 µg/mL (≈ 230 µM) |  |  |  | 
